Experimental data: article PMC9669183 (British journal of pharmacology, 2022)
Where two headings read alike, the source gives them in different places.

Tests used:
[1] = biological target: T1, α1β2γ2L GABAAR (Rattus norvegicus, UniProt P18508+P62813+P63138, INS375LLRMFSFK); experiment: Drug combination; format: cell-based; details: for observed PA in the presence of R(+)-etomidate+α7-PAM / predicted PA for R(+)-etomidate+α7-PAM, distinct site model / predicted PA for R(+)-etomidate+α7-PAM, same site model: 50 μM α7-PAM
[2] = biological target: T1, α1β2γ2L GABAAR; format: cell-based; details: for potentiation of the response to low GABA (% of control): 50 μM α7-PAM, 2-5 μM GABA (PA<0.10), 100% = no effect, mean±SEM; for free energy change (ΔG) towards stabilizing the active state: co-agonist concerted transition model
[3] = biological target: T2, α1β3γ2L GABAAR (Homo sapiens, UniProt P14867+P18507+P28472); experiment: Potentiation of low GABA response, oocytes; format: cell-based; details: 50 μM; low GABA PA<0.10; mean±SEM
[4] = biological target: T1, α1β2γ2L GABAAR; experiment: Direct activation, two-electrode voltage clamp in Xenopus oocytes; format: cell-based; details: 50 μM α7-PAM; n=5 oocytes/drug; mean±SEM
[5] = test system: α3β4 nicotinic receptor; details: at high μM concentrations; ref Arias et al., 2011; Timmermann et al., 2007; cited from earlier work
[6] = biological target: α1β2γ2L(I242C) GABAAR (Rattus norvegicus, UniProt P18508+P62813+P63138, I280C/INS375LLRMFSFK); experiment: Potentiation of low GABA response, mutant receptor in oocytes; format: cell-based; details: 50 μM; low GABA PA<0.10; mean±SEM
[7] = biological target: T1, α1β2γ2L GABAAR; experiment: Potentiation of receptors activated by allosteric agonists; format: cell-based; details: 50 μM α7-PAM; for potentiation of currents elicited by propofol (% of control): 10 μM propofol; for potentiation of the response to phenobarbital (% of control): 1 mM phenobarbital, n=5; for potentiation of the peak response to R(+)-etomidate (% of control): 2-4 μM R(+)-etomidate
[8] = biological target: α1(L232C)β2γ2L GABAAR (Rattus norvegicus, UniProt P18508+P62813+P63138, INS375LLRMFSFK/L258C); experiment: Potentiation of low GABA response, mutant receptor in oocytes; format: cell-based; details: 50 μM; low GABA PA<0.10; mean±SEM
[9] = biological target: α1β3(M227C)γ2L GABAAR (Homo sapiens, UniProt P14867+P18507+P28472, M252C); experiment: as above; format: cell-based; details: 50 μM; low GABA PA<0.10; mean±SEM
[10] = biological target: α1β2(N265M)γ2L GABAAR (Rattus norvegicus, UniProt P18508+P62813+P63138, INS375LLRMFSFK/N289M); experiment: as above; format: cell-based; details: 50 μM; low GABA PA<0.10; mean±SEM
[11] = test system: binary αβ GABAA receptors (α1β2, α1β3); experiment: Potentiation of binary αβ receptors compared with ternary αβγ, oocytes; format: cell-based
[12] = biological target: T1, α1β2γ2L GABAAR; experiment: Modulation of steady-state response to saturating GABA, Xenopus oocytes; format: cell-based; details: 50 μM α7-PAM; 1 mM GABA
[13] = biological target: T2, α1β3γ2L GABAAR; format: binding; details: for direct effect on fluorescence from α1β3γ2L-bound Gzn-OG (orthosteric site): 3-100 μM α7-PAM, no GABA
[14] = biological target: α1(Q241L)β2γ2L GABAAR (Rattus norvegicus, UniProt P18508+P62813+P63138, INS375LLRMFSFK/Q268L); experiment: Potentiation of low GABA response, mutant receptor in oocytes; format: cell-based; details: 50 μM; low GABA PA<0.10; mean±SEM
[15] = biological target: α1β2(M286W)γ2L GABAAR (Rattus norvegicus, UniProt P18508+P62813+P63138, INS375LLRMFSFK/M310W); experiment: as above; format: cell-based; details: 50 μM; low GABA PA<0.10; mean±SEM
[16] = biological target: α4β2δ GABAA receptor (Homo sapiens, UniProt O14764+P47870+P48169); experiment: Effect on α4β2δ receptor during long drug applications, oocytes; format: cell-based
In short: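 Human α4β2δ GABAA receptors were expressed in Xenopus laevis oocytes by injecting 3.5-6 ng total cRNA per oocyte. Oocytes were held 1-2 days in ND96 (pH 7.4) with Na pyruvate and antibiotics. Currents were recorded by two-electrode voltage clamp.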

[17] = biological target: α1β3(L231C)γ2L GABAAR (Homo sapiens, UniProt P14867+P18507+P28472, L256C); experiment: Potentiation of low GABA response, mutant receptor in oocytes; format: cell-based; details: 50 μM; low GABA PA<0.10; mean±SEM
[18] = biological target: α1β2γ2L(L246C) GABAAR (Rattus norvegicus, UniProt P18508+P62813+P63138, INS375LLRMFSFK/L284C); experiment: as above; format: cell-based; details: 50 μM; low GABA PA<0.10; mean±SEM
[19] = biological target: α1(M236C)β2γ2L GABAAR (Rattus norvegicus, UniProt P18508+P62813+P63138, INS375LLRMFSFK/M262C); experiment: as above; format: cell-based; details: 50 μM; low GABA PA<0.10; mean±SEM
[20] = biological target: α1(A291W)β2γ2L GABAAR (Rattus norvegicus, UniProt P18508+P62813+P63138, A317W/INS375LLRMFSFK); experiment: as above; format: cell-based; details: 50 μM; low GABA PA<0.10; mean±SEM
[21] = test system: α4β2 nicotinic receptor; details: at high μM concentrations; ref Arias et al., 2011; Timmermann et al., 2007; cited from earlier work
[22] = biological target: α1β2γ2L(S280C) GABAAR (Rattus norvegicus, UniProt P18508+P62813+P63138, INS375LLRMFSFK/S318C); experiment: Potentiation of low GABA response, mutant receptor in oocytes; format: cell-based; details: 50 μM; low GABA PA<0.10; mean±SEM
[23] = 0.5 μM GABA+20 μM NS-1738+25 μM PAM-2

Sequence of α4β2δ GABAA receptor (P48169 36-554): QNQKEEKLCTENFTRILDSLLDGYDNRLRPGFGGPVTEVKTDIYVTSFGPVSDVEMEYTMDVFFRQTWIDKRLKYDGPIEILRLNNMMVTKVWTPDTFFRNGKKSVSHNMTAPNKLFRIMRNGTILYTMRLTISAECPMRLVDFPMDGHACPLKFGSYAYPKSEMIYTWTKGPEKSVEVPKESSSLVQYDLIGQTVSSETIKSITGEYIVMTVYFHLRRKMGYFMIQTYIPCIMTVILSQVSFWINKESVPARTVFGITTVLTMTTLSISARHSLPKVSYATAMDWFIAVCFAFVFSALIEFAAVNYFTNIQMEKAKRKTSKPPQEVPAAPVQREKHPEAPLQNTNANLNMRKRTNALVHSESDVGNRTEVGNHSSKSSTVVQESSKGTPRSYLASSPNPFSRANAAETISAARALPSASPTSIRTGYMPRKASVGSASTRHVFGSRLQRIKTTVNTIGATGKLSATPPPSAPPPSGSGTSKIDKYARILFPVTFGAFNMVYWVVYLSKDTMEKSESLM
Sequence of α4β2δ GABAA receptor (P47870 25-512 limits assumed): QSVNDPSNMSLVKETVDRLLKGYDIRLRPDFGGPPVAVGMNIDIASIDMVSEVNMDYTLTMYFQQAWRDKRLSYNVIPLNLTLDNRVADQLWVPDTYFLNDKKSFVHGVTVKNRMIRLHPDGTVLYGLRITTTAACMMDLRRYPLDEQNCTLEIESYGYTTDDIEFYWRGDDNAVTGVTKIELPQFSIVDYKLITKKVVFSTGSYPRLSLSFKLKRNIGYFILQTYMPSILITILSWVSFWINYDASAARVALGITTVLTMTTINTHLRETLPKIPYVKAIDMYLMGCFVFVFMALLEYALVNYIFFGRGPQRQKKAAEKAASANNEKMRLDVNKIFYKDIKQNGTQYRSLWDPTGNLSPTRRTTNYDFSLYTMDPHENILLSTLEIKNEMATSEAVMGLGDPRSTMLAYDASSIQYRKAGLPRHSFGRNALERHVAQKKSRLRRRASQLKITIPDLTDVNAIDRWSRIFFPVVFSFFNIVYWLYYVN
Sequence of α4β2δ GABAA receptor (O14764 25-452): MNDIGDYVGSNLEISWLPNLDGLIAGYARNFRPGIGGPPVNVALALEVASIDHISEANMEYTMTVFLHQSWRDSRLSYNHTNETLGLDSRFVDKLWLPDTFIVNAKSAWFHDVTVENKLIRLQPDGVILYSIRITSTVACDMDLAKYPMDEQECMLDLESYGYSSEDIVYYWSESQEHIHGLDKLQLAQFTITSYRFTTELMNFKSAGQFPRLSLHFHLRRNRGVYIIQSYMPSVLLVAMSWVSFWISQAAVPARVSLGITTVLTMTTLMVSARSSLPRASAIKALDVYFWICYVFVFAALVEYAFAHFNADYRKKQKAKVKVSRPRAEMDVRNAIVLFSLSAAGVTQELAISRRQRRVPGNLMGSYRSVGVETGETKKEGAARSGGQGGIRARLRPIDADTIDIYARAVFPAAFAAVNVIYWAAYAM

Row | SMILES | Potentiation (% of control), α1β3γ2L [3] | direct activation: response as % of the peak response to 1 mM GABA+50 μM propofol [4] | effect on the heteromeric α3β4 nicotinic receptor [5] | Potentiation (% of control), α1β2γ2L(I242C) [6] | potentiation of currents elicited by propofol (% of control) [7] | potentiation of the response to phenobarbital (% of control) [7] | potentiation of the peak response to R(+)-etomidate (% of control) [7] | Potentiation (% of control), α1(L232C)β2γ2L [8] | Potentiation (% of control), α1β3(M227C)γ2L [9] | Potentiation (% of control), α1β2(N265M)γ2L [10] | magnitude of potentiation in binary αβ vs ternary αβγ receptors [11] | steady-state response to saturating GABA in presence of α7-PAM (% of control) [12] | decrease in GABA Ki between 0 (control) and 100 μM α7-PAM [13] | direct effect on fluorescence from α1β3γ2L-bound Gzn-OG (orthosteric site) [13] | Potentiation (% of control), α1(Q241L)β2γ2L [14] | Potentiation (% of control), α1β2(M286W)γ2L [15] | effect on the α4β2δ receptor [16] | Potentiation (% of control), α1β3(L231C)γ2L [17] | Potentiation (% of control), α1β2γ2L(L246C) [18] | Potentiation (% of control), α1(M236C)β2γ2L [19] | further results
1 | NCCCC(=O)O [GABA, γ-aminobutyric acid] |  |  |  |  |  |  |  |  |  |  |  |  |  |  |  |  |  |  |  |  | PA of response to GABA alone ([1]; 0.5 μM GABA, n=5): 0.039±0.013; PA of response to GABA alone ([2]; 2-5 μM GABA (EC6-7)): 0.05-0.06
2 | O=C(Nc1cc(Cl)ccc1O)Nc1cc(C(F)(F)F)ccc1Cl [NS-1738, N-(5-Cl-2-hydroxyphenyl)-N’-[2-Cl-5-(trifluoromethyl)phenyl]-urea] | 301 ± 12% of control | 0.86±0.51% | inhibit | 376 ±35% of control | 145±11 % of control | 431±52 % of control | 125±8 % of control | 357 ± 55% of control | 322 ± 40% of control | 426 ± 61% of control | similar | 44±8 % of control | 25 fold | do not modify fluorescence | 491 ± 45% of control | 613 ±91% % of control | inhibited | 217 ± 36% of control | 262 ± 25% of control | 181 ± 15% % of control | Potentiation (% of control), α1(A291W)β2γ2L [20]: 199 ± 22% % of control; PA of response to GABA+NS-1738 ([1]; 0.5 μM GABA+20 μM NS-1738): 0.153±0.043; observed PA in the presence of R(+)-etomidate+α7-PAM [1]: 0.068±0.022; predicted PA for R(+)-etomidate+α7-PAM, distinct site model [1]: 0.253±0.055; predicted PA for R(+)-etomidate+α7-PAM, same site model [1]: 0.007±0.002; PA of response to low GABA+NS-1738 ([1]; 0.1-0.5 μM GABA+10 μM NS-1738, 5 oocytes): 0.084±0.028; potentiation of the response to low GABA (% of control) [2]: 383±38 % of control; free energy change (ΔG) towards stabilizing the active state [2]: -1.29 kcal/mol; effect on the heteromeric α4β2 nicotinic receptor [21]: inhibit; Potentiation (% of control), α1β2γ2L(S280C) [22]: 344 ± 60% of control
3 | Cc1ccc(NC(=O)/C=C/c2ccco2)cc1 [PAM-2, (E)-3-(furan-2-yl)-N-(p-tolyl)-acrylamide] | 176 ± 12% % of control | 0.70±0.19% | inhibit | 189 ± 11% % of control | 123±9 % of control | 103±6 % of control | 140±17 % of control | 197 ± 8% % of control | 163 ± 12% of control | 124 ± 6% % of control | similar | 70±4 % of control | 3.8 fold | do not modify fluorescence | 382 ± 29% of control | 181 ± 12% % of control | inhibited | 153 ± 11% of control | 147 ± 7% % of control | 176 ± 11% % of control | Potentiation (% of control), α1(A291W)β2γ2L [20]: 130 ± 7% % of control; calculated PA for GABA+NS-1738+PAM-2, distinct site model [1, 23]: 0.267±0.065; calculated PA for GABA+NS-1738+PAM-2, same site model [1, 23]: 0.146±0.043; observed PA of response to GABA+NS-1738+PAM-2 [1, 23]: 0.158±0.044; observed PA in the presence of R(+)-etomidate+α7-PAM [1]: 0.050±0.013; predicted PA for R(+)-etomidate+α7-PAM, distinct site model [1]: 0.097±0.030; predicted PA for R(+)-etomidate+α7-PAM, same site model [1]: 0.008±0.002; EC50 [2]: 26 ± 8 µM; Kd [2]: 24.8 ± 10.5 µM; potentiation of the response to low GABA (% of control) [2]: 300 ± 43 % of control; free energy change (ΔG) towards stabilizing the active state [2]: -0.76 kcal/mol; effect on the heteromeric α4β2 nicotinic receptor [21]: inhibit; Potentiation (% of control), α1β2γ2L(S280C) [22]: 233 ± 16% of control
